According to ChEMBL document CHEMBL4028916, “A Dipolar Cycloaddition Reaction To Access 6-Methyl-4,5,6,7-tetrahydro-1H-[1,2,3]triazolo[4,5-c]pyridines Enables the Discovery Synthesis and Preclinical Profiling of a P2X7 Antagonist Clinical Candidate” (J Med Chem, 2018):
Blank lines part the entries; values can stand above or below the molecule they belong to.

Columns and labels:
[1] = Half life in Sprague-Dawley rat at 1 mg/kg, iv by LC-MS/MS method; assay type: ADME, organism-based; details: in vivo
How it was run: (§1)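 Single-dose PK in male Sprague-Dawley rats, beagle dogs or cynomolgus monkeys, given i.v. and p.o. as a solution in 50% PEG400/50% water or 20% HP-β-CD. Plasma measured by LC–MS/MS; parameters from noncompartmental analysis.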

[2] = Oral bioavailability in Beagle dog at 1.25 mg/kg by LC-MS/MS method; assay type: ADME, organism-based, Canis lupus familiaris; details: in vivo; how it was run: as §1
[3] = Cmax in rat at 125 mg/kg, po for 5 days; assay type: ADME, organism-based; design: dose 125 mg/kg, route oral; details: in vivo
[4] = Drug uptake in Sprague-Dawley rat brain administered at 10 mg/kg, po measured after 6.0 hrs; assay type: ADME, organism-based
How it was run: (§2)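 Male Sprague Dawley rats (300–400 g) given 10 mg/kg p.o. One compound was dosed as a 0.5% HPMC suspension and the other as a 20% HP-β-cyclodextrin solution. Two animals per time point were killed with CO2 at 0.5, 2 and 6 h, and plasma and brain drug levels were taken. Data are mean ± SEM (n=2).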

[5] = Plasma concentration in guinea pig; assay type: ADME, Cavia porcellus
[6] = AUC in rat at 125 mg/kg, po for 5 days; assay type: ADME, organism-based; details: in vivo
[7] = Apparent permeability across basolateral to apical side in human Caco2 cells; assay type: ADME, cell-based; details: Caco-2
How it was run: (§3)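 Caco-2 bidirectional permeability, reported as Papp B-A/A-B (×10⁻⁶ cm/s).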

[8] = Drug uptake in Sprague-Dawley rat plasma administered at 10 mg/kg, po measured after 2.0 hrs; assay type: ADME, organism-based; how it was run: as §2
[9] = Clearance in Sprague-Dawley rat at 1 mg/kg, iv or 5 mg/kg, po by LC-MS/MS method; assay type: ADME, organism-based; details: in vivo
[10] = Volume of distribution at steady state in Beagle dog at […], iv or 1.25 mg/kg, po by LC-MS/MS method; assay type: ADME, organism-based, Canis lupus familiaris; details: in vivo, read-out: Vdss
[11] = AUC (24 hrs) in Beagle dog at […], iv or 1.25 mg/kg, po by LC-MS/MS method; assay type: ADME, organism-based, Canis lupus familiaris; details: in vivo
[12] = Oral bioavailability in Sprague-Dawley rat at 5 mg/kg by LC-MS/MS method; assay type: ADME, organism-based; details: in vivo; how it was run: as §1
[13] = Partition coefficient, log D of the compound at pH 7.4; assay type: physicochemical; details: octanol/water
Cavia porcellus = organism: Cavia porcellus; experiment: Toxicity in guinea pig; details: in vivo
[14] = Cmax in cynomolgus monkey at 0.5 mg/kg, iv or […], po by LC-MS/MS method; assay type: ADME, organism-based, Macaca fascicularis; details: in vivo
[15] = Drug uptake in Sprague-Dawley rat brain administered at 10 mg/kg, po measured after 0.5 hrs; assay type: ADME, organism-based; how it was run: as §2
[16] = Drug uptake in Sprague-Dawley rat plasma administered at 10 mg/kg, po measured after 0.5 hrs; assay type: ADME, organism-based; how it was run: as §2
[17] = Clearance in Beagle dog at […], iv or 1.25 mg/kg, po by LC-MS/MS method; assay type: ADME, organism-based, Canis lupus familiaris; details: in vivo
[18] = Cmax in Sprague-Dawley rat at 1 mg/kg, iv or 5 mg/kg, po by LC-MS/MS method; assay type: ADME, organism-based; details: in vivo
[19] = Clearance in cynomolgus monkey at 0.5 mg/kg, iv or […], po by LC-MS/MS method; assay type: ADME, organism-based, Macaca fascicularis; details: in vivo
[20] = Volume of distribution at steady state in Sprague-Dawley rat at 1 mg/kg, iv or 5 mg/kg, po by LC-MS/MS method; assay type: ADME, organism-based; details: in vivo, read-out: Vdss
[21] = Volume of distribution at steady state in cynomolgus monkey at 0.5 mg/kg, iv or […], po by LC-MS/MS method; assay type: ADME, organism-based, Macaca fascicularis; details: in vivo, read-out: Vdss
[22] = Oral bioavailability in cynomolgus monkey at […] by LC-MS/MS method; assay type: ADME, organism-based, Macaca fascicularis; details: in vivo
Canis familiaris = organism: Canis familiaris; experiment: Toxicity in dog; design: species or system Canis lupus familiaris; details: in vivo
[23] = Apparent permeability across apical to basolateral side in human Caco2 cells; assay type: ADME, cell-based; details: Caco-2; how it was run: as §3
[24] = Half life in Beagle dog at […], iv by LC-MS/MS method; assay type: ADME, organism-based, Canis lupus familiaris; details: in vivo
[25] = AUC (24 hrs) in cynomolgus monkey at 0.5 mg/kg, iv or […], po by LC-MS/MS method; assay type: ADME, organism-based, Macaca fascicularis; details: in vivo
[26] = AUC in dog at 10 mg/kg, po for 5 days; assay type: ADME, organism-based, Canis lupus familiaris; details: in vivo
[27] = AUC (24 hrs) in Sprague-Dawley rat at 1 mg/kg, iv or 5 mg/kg, po by LC-MS/MS method; assay type: ADME, organism-based; details: in vivo
[28] = Cmax in Beagle dog at […], iv or 1.25 mg/kg, po by LC-MS/MS method; assay type: ADME, organism-based, Canis lupus familiaris; details: in vivo
[29] = Drug uptake in Sprague-Dawley rat brain administered at 10 mg/kg, po measured after 2.0 hrs; assay type: ADME, organism-based; how it was run: as §2
[30] = Cmax in dog at 10 mg/kg, po for 5 days; assay type: ADME, organism-based, Canis lupus familiaris; design: dose 10 mg/kg, route oral; details: in vivo
[31] = Drug uptake in Sprague-Dawley rat plasma administered at 10 mg/kg, po measured after 6.0 hrs; assay type: ADME, organism-based; how it was run: as §2
[32] = Half life in cynomolgus monkey at 0.5 mg/kg, iv by LC-MS/MS method; assay type: ADME, organism-based, Macaca fascicularis; details: in vivo; how it was run: as §1
Plasma = experiment: Plasma concentration in dog; assay type: ADME, Canis lupus familiaris
[33] = Cmax in Sprague-Dawley rat at 0.5 mg/kg, iv or […], po by LC-MS/MS method; assay type: ADME, organism-based; details: in vivo
[34] = Volume of distribution at steady state in cynomolgus monkey at 0.125 mg/kg, iv or 0.625 mg/kg, po by LC-MS/MS method; assay type: ADME, organism-based, Macaca fascicularis; details: in vivo, read-out: Vdss
[35] = Half life in cynomolgus monkey at 0.125 mg/kg, iv by LC-MS/MS method; assay type: ADME, organism-based, Macaca fascicularis; details: in vivo; how it was run: as §1
[36] = Cmax in dog at 300 mg/kg, po for 5 days; assay type: ADME, organism-based, Canis lupus familiaris; design: dose 300 mg/kg, route oral; details: in vivo
[37] = Oral bioavailability in cynomolgus monkey at 0.625 mg/kg by LC-MS/MS method; assay type: ADME, organism-based, Macaca fascicularis; details: in vivo; how it was run: as §1
[38] = AUC (24 hrs) in Beagle dog at 0.125 mg/kg, iv or 0.625 mg/kg, po by LC-MS/MS method; assay type: ADME, organism-based, Canis lupus familiaris; details: in vivo
[39] = Volume of distribution at steady state in Sprague-Dawley rat at 0.5 mg/kg, iv or […], po by LC-MS/MS method; assay type: ADME, organism-based; details: in vivo, read-out: Vdss
[40] = AUC in dog at 300 mg/kg, po for 5 days; assay type: ADME, organism-based, Canis lupus familiaris; details: in vivo
[41] = Cmax in Beagle dog at 0.125 mg/kg, iv or 0.625 mg/kg, po by LC-MS/MS method; assay type: ADME, organism-based, Canis lupus familiaris; details: in vivo
[42] = Oral bioavailability in Beagle dog at 0.625 mg/kg by LC-MS/MS method; assay type: ADME, organism-based, Canis lupus familiaris; details: in vivo; how it was run: as §1
[43] = Cmax in cynomolgus monkey at 0.125 mg/kg, iv or 0.625 mg/kg, po by LC-MS/MS method; assay type: ADME, organism-based, Macaca fascicularis; details: in vivo
[44] = Clearance in cynomolgus monkey at 0.125 mg/kg, iv or 0.625 mg/kg, po by LC-MS/MS method; assay type: ADME, organism-based, Macaca fascicularis; details: in vivo
[45] = Volume of distribution at steady state in Beagle dog at 0.125 mg/kg, iv or 0.625 mg/kg, po by LC-MS/MS method; assay type: ADME, organism-based, Canis lupus familiaris; details: in vivo, read-out: Vdss
[46] = Cmax in rat at 250 mg/kg, po for 4 days; assay type: ADME, organism-based; design: dose 250 mg/kg, route oral; details: in vivo
[47] = AUC (24 hrs) in cynomolgus monkey at 0.125 mg/kg, iv or 0.625 mg/kg, po by LC-MS/MS method; assay type: ADME, organism-based, Macaca fascicularis; details: in vivo
[48] = AUC in rat dosed at 250 mg/kg, po for 4 days; assay type: ADME, organism-based; details: in vivo
[49] = Clearance in Sprague-Dawley rat at 0.5 mg/kg, iv or […], po by LC-MS/MS method; assay type: ADME, organism-based; details: in vivo
[50] = Half life in Sprague-Dawley rat at 0.5 mg/kg, iv by LC-MS/MS method; assay type: ADME, organism-based; details: in vivo; how it was run: as §1
[51] = Oral bioavailability in Sprague-Dawley rat at […] by LC-MS/MS method; assay type: ADME, organism-based; details: in vivo
[52] = AUC (24 hrs) in Sprague-Dawley rat at 0.5 mg/kg, iv or […], po by LC-MS/MS method; assay type: ADME, organism-based; details: in vivo
[53] = Clearance in Beagle dog at 0.125 mg/kg, iv or 0.625 mg/kg, po by LC-MS/MS method; assay type: ADME, organism-based, Canis lupus familiaris; details: in vivo
[54] = Half life in Beagle dog at 0.125 mg/kg, iv by LC-MS/MS method; assay type: ADME, organism-based, Canis lupus familiaris; details: in vivo

half-life [1]: 5.6 h
bioavailability [2]: 98%
Cmax [3]: 26 µg/mL
concentration at 6 h [4]: 1.99 µg/mL
Cp [5]: 4.095 µg/mL
AUC at 120 h [6]: 291 µg·h/mL
Papp B→A [7]: 450 nm/s
concentration at 2 h [8]: 3.43 µg/mL
clearance [9]: 0.222 L/h/kg
Vd [10]: 1.4 L/kg
AUC at 24 h [11]: 23.3 µg·h/mL
bioavailability [12]: 81%
logD [13]: 1.65
Cmax [14]: 1.86 µg/mL
concentration at 0.5 h [15]: 3.04 µg/mL
concentration at 0.5 h [16]: 3.19 µg/mL
clearance [17]: 0.048 L/h/kg
Cmax [18]: 1.75 µg/mL
clearance [19]: 0.156 L/h/kg
Vd [20]: 1.7 L/kg
Vd [21]: 1.3 L/kg
bioavailability [22]: 97%
Papp A→B [23]: 350 nm/s
half-life [24]: 21.2 h
AUC at 24 h [25]: 16.3 µg·h/mL
AUC at 120 h [26]: 167 µg·h/mL
AUC at 24 h [27]: 17.5 µg·h/mL
Cmax [28]: 1.12 µg/mL
concentration at 2 h [29]: 2.91 µg/mL
Cmax [30]: 10.7 µg/mL
concentration at 6 h [31]: 2.44 µg/mL
half-life [32]: 6 h
Cp (Plasma): 2.82 µg/mL
Compound: C[C@H]1Cc2c(nnn2-c2ncc(F)cn2)CN1C(=O)c1ccnc(C(F)(F)F)c1F [ZANVIPIXANT]
NOAEL (Cavia porcellus): 1850 ng/mL
NOAEL (Canis familiaris): 1280 ng/mL

Cmax [33]: 0.541 µg/mL
Vd [34]: 1.7 L/kg
concentration at 6 h [4]: 1.62 µg/mL
half-life [35]: 0.9 h
Papp B→A [7]: 730 nm/s
concentration at 2 h [8]: 1.88 µg/mL
Cmax [36]: 5.33 µg/mL
bioavailability [37]: 30%
logD [13]: 2.23
AUC at 24 h [38]: 3.04 µg·h/mL
Vd [39]: 2.5 L/kg
concentration at 0.5 h [15]: 1.06 µg/mL
AUC at 120 h [40]: 78.4 µg·h/mL
concentration at 0.5 h [16]: 0.855 µg/mL
Cmax [41]: 0.305 µg/mL
bioavailability [42]: 123%
Cmax [43]: 0.036 µg/mL
clearance [44]: 1.56 L/h/kg
Vd [45]: 2.6 L/kg
Cmax [46]: 9.26 µg/mL
AUC at 24 h [47]: 0.122 µg·h/mL
Papp A→B [23]: 490 nm/s
AUC at 96 h [48]: 108 µg·h/mL
concentration at 2 h [29]: 2.39 µg/mL
clearance [49]: 0.72 L/h/kg
half-life [50]: 2.5 h
bioavailability [51]: 90%
AUC at 24 h [52]: 3.19 µg·h/mL
concentration at 6 h [31]: 1.05 µg/mL
clearance [53]: 0.228 L/h/kg
half-life [54]: 8.8 h
Compound: C[C@H]1Cc2c(nnn2-c2ncc(F)cn2)CN1C(=O)c1cccc(C(F)(F)F)c1F
